From ChEMBL document CHEMBL1806370, “Development of novel naphthalimide derivatives and their evaluation as potential melanoma therapeutics” (Eur J Med Chem, 2011)

System: UACC-903
Test: Cytotoxicity against human UACC-903 cells assessed as decrease in cell viability after 24 hrs by MTS assay
Format: functional, cell-based
Details: not given
Summary of the method: (§1)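 Cells in DMEM with 10% FBS at 37 °C and 5% CO2 were plated at 5×10^3 per well and grown 24 h. They were then exposed 24 or 72 h to 0.5, 1, 5, 10, 25 and 50 µM, with final DMSO 0.5% and DMSO controls. MTS/PMS was added for 4 h at 37 °C. A492 was read with the medium blank subtracted and expressed as % of control. IC50 was taken from three independent experiments (mean ± S.E.).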
With `O=C1c2cccc3cccc(c23)C(=O)N1CCCCN=C=S` the Activity was “Dose-dependent effect”.

System: A375-S2
Test: Cytotoxicity against human A375-S2 cells assessed as decrease in cell viability after 24 hrs by MTS assay
Format: functional, cell-based
Details: not given
Summary of the method: as §1
With `O=C1c2cccc3cccc(c23)C(=O)N1CCCCN=C=S` the Activity was “Dose-dependent effect”.

System: 1205Lu
Test: Cytotoxicity against human 1205 Lu cells assessed as decrease in cell viability after 24 hrs by MTS assay
Format: functional, cell-based
Details: not given
Summary of the method: as §1
In the case of `O=C1c2cccc3cccc(c23)C(=O)N1CCCCN=C=S`, the Activity is reported as “Dose-dependent effect”.

System: UACC-903
Test: Cytotoxicity against human UACC-903 cells assessed as decrease in cell viability after 72 hrs by MTS assay
Format: functional, cell-based
Details: not given
Summary of the method: as §1
In the case of `O=C1c2cccc3cccc(c23)C(=O)N1CCCCN=C=S`, the Activity is reported as “Dose-dependent effect”.

System: A375-S2
Test: Cytotoxicity against human A375-S2 cells assessed as decrease in cell viability after 72 hrs by MTS assay
Format: functional, cell-based
Details: not given
Summary of the method: as §1
In the case of `O=C1c2cccc3cccc(c23)C(=O)N1CCCCN=C=S`, the Activity is reported as “Dose-dependent effect”.

System: 1205Lu
Test: Cytotoxicity against human 1205 Lu cells assessed as decrease in cell viability after 72 hrs by MTS assay
Format: functional, cell-based
Details: not given
Summary of the method: as §1
For `O=C1c2cccc3cccc(c23)C(=O)N1CCCCN=C=S`, the Activity was “Dose-dependent effect”.

System: UACC-903
Test: Cytotoxicity against human UACC-903 cells after 24 hrs by MTS assay
Format: functional, cell-based
Details: UACC-903, 24 h
Summary of the method: as §1
With `O=C1c2cccc3cccc(c23)C(=O)N1CCCCN=C=S` the IC50 was 10.7 µM.

System: not listed separately
Test: Cytotoxicity against human A375-S2 cells after 24 hrs by MTS assay
Format: functional, cell-based
Details: A375-S2, 24 h
Summary of the method: as §1
In the case of `O=C1c2cccc3cccc(c23)C(=O)N1CCCCN=C=S`, the IC50 is reported as 6.89 µM.

System: not listed separately
Test: Cytotoxicity against human SK-MEL-37 cells after 24 hrs by MTS assay
Format: functional, cell-based
Details: not given
Summary of the method: as §1
`O=C1c2cccc3cccc(c23)C(=O)N1CCCCN=C=S` showed an IC50 of 3.89 µM.

System: not listed separately
Test: Cytotoxicity against human 1205 Lu cells after 24 hrs by MTS assay
Format: functional, cell-based
Details: not given
Summary of the method: as §1
In the case of `O=C1c2cccc3cccc(c23)C(=O)N1CCCCN=C=S`, the IC50 is reported as 4.88 µM.

System: UACC-903
Test: Cytotoxicity against human UACC-903 cells after 72 hrs by MTS assay
Format: functional, cell-based
Details: UACC-903, 72 h
Summary of the method: as §1
In the case of `O=C1c2cccc3cccc(c23)C(=O)N1CCCCN=C=S`, the IC50 is reported as 5.17 µM.

System: not listed separately
Test: Cytotoxicity against human A375-S2 cells after 72 hrs by MTS assay
Format: functional, cell-based
Details: A375-S2, 72 h
Summary of the method: as §1
In the case of `O=C1c2cccc3cccc(c23)C(=O)N1CCCCN=C=S`, the IC50 is reported as 3.47 µM.

System: not listed separately
Test: Cytotoxicity against human SK-MEL-37 cells after 72 hrs by MTS assay
Format: functional, cell-based
Details: not given
Summary of the method: as §1
`O=C1c2cccc3cccc(c23)C(=O)N1CCCCN=C=S` showed an IC50 of 2.12 µM.

System: not listed separately
Test: Cytotoxicity against human 1205 Lu cells after 72 hrs by MTS assay
Format: functional, cell-based
Details: not given
Summary of the method: as §1
Compound `O=C1c2cccc3cccc(c23)C(=O)N1CCCCN=C=S` has an IC50 of 3.03 µM.

System: UACC-903
Test: Induction of apoptosis in human UACC-903 cells assessed as early apoptotic cells at 1 uM after 24 hrs using annexin-V-PE/7-AAD double staining by flow cytometry
Format: functional
Details: not given
Summary of the method: (§2)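 UACC 903 cells were exposed 24 h at 37 °C to 1, 5 or 25 µM, with DMSO as control. Cells were harvested, washed twice in cold PBS and resuspended at 1×10^6 cells/mL in binding buffer. They were stained with 7-AAD plus PE Annexin V for 20 min at room temperature in the dark and run by flow cytometry within 1 h. Gating: double-negative live, 7-AAD+ dead, Annexin V+/7-AAD− early apoptotic. Three separate experiments.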
Work on `O=C1c2cccc3cccc(c23)C(=O)N1CCCCN=C=S` yielded an Activity of 21.1%.

System: UACC-903
Test: Induction of apoptosis in human UACC-903 cells assessed as late apoptotic cells at 1 uM after 24 hrs using annexin-V-PE/7-AAD double staining by flow cytometry
Format: functional
Details: not given
Summary of the method: as §2
Work on `O=C1c2cccc3cccc(c23)C(=O)N1CCCCN=C=S` yielded an Activity of 9.79%.

System: UACC-903
Test: Induction of apoptosis in human UACC-903 cells assessed as non-viable cells at 1 uM after 24 hrs using annexin-V-PE/7-AAD double staining by flow cytometry
Format: functional
Details: not given
Summary of the method: as §2
`O=C1c2cccc3cccc(c23)C(=O)N1CCCCN=C=S` showed an Activity of 6.42%.

System: UACC-903
Test: Induction of apoptosis in human UACC-903 cells assessed as viable cells at 1 uM after 24 hrs using annexin-V-PE/7-AAD double staining by flow cytometry
Format: functional
Details: UACC-903, 24 h, read-out: Activity
Summary of the method: as §2
In the case of `O=C1c2cccc3cccc(c23)C(=O)N1CCCCN=C=S`, the viability at 1 µM is reported as 62.7%.

System: UACC-903
Test: Induction of apoptosis in human UACC-903 cells assessed as early apoptotic cells at 5 uM after 24 hrs using annexin-V-PE/7-AAD double staining by flow cytometry
Format: functional
Details: not given
Summary of the method: as §2
Compound `O=C1c2cccc3cccc(c23)C(=O)N1CCCCN=C=S` has an Activity of 34.9%.

System: UACC-903
Test: Induction of apoptosis in human UACC-903 cells assessed as late apoptotic cells at 5 uM after 24 hrs using annexin-V-PE/7-AAD double staining by flow cytometry
Format: functional
Details: not given
Summary of the method: as §2
Work on `O=C1c2cccc3cccc(c23)C(=O)N1CCCCN=C=S` yielded an Activity of 16%.

System: UACC-903
Test: Induction of apoptosis in human UACC-903 cells assessed as non-viable cells at 5 uM after 24 hrs using annexin-V-PE/7-AAD double staining by flow cytometry
Format: functional
Details: not given
Summary of the method: as §2
With `O=C1c2cccc3cccc(c23)C(=O)N1CCCCN=C=S` the Activity was 9.69%.

System: UACC-903
Test: Induction of apoptosis in human UACC-903 cells assessed as viable cells at 5 uM after 24 hrs using annexin-V-PE/7-AAD double staining by flow cytometry
Format: functional
Details: UACC-903, 24 h, read-out: Activity
Summary of the method: as §2
In the case of `O=C1c2cccc3cccc(c23)C(=O)N1CCCCN=C=S`, the viability at 5 µM is reported as 39.4%.

System: UACC-903
Test: Induction of apoptosis in human UACC-903 cells assessed as early apoptotic cells at 25 uM after 24 hrs using annexin-V-PE/7-AAD double staining by flow cytometry
Format: functional
Details: not given
Summary of the method: as §2
`O=C1c2cccc3cccc(c23)C(=O)N1CCCCN=C=S` showed an Activity of 51.7%.

System: UACC-903
Test: Induction of apoptosis in human UACC-903 cells assessed as late apoptotic cells at 25 uM after 24 hrs using annexin-V-PE/7-AAD double staining by flow cytometry
Format: functional
Details: not given
Summary of the method: as §2
Work on `O=C1c2cccc3cccc(c23)C(=O)N1CCCCN=C=S` yielded an Activity of 19.3%.

System: UACC-903
Test: Induction of apoptosis in human UACC-903 cells assessed as non-viable cells at 25 uM after 24 hrs using annexin-V-PE/7-AAD double staining by flow cytometry
Format: functional
Details: not given
Summary of the method: as §2
`O=C1c2cccc3cccc(c23)C(=O)N1CCCCN=C=S` showed an Activity of 6.43%.

System: UACC-903
Test: Induction of apoptosis in human UACC-903 cells assessed as viable cells at 25 uM after 24 hrs using annexin-V-PE/7-AAD double staining by flow cytometry
Format: functional
Details: UACC-903, 24 h, read-out: Activity
Summary of the method: as §2
With `O=C1c2cccc3cccc(c23)C(=O)N1CCCCN=C=S` the viability at 25 µM was 22.5%.

System: UACC-903
Test: Induction of apoptosis in human UACC-903 cells assessed as increase in apoptotic cells after 24 hrs using annexin-V-PE/7-AAD double staining by flow cytometry
Format: functional, cell-based
Details: not given
Summary of the method: as §2
With `O=C1c2cccc3cccc(c23)C(=O)N1CCCCN=C=S` the Activity was “Dose-dependent effect”.

System: Mus musculus
Test: Systemic toxicity in Swiss Webster mouse assessed as mortality at 15 mg/kg, ip administered every day for 28 days
Format: organism-based
Design: dose 15 mg/kg, route intraperitoneal
Details: in vivo, 672 h
Summary of the method: (§3)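 Swiss Webster mice, n = 4 per group, dosed i.p. once daily for 28 days at 5, 7.5, 10 or 15 mg/kg body weight. Body weight recorded twice per week; deaths noted over the dosing period.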
With `O=C1c2cccc3cccc(c23)C(=O)N1CCCCN=C=S` the Activity was “Toxic”.

System: Mus musculus
Test: Systemic toxicity in Swiss Webster mouse assessed as weight loss at 10 mg/kg, ip administered every day for 28 days
Format: organism-based
Design: dose 10 mg/kg, route intraperitoneal
Details: in vivo, 672 h
Summary of the method: as §3
In the case of `O=C1c2cccc3cccc(c23)C(=O)N1CCCCN=C=S`, the Activity is reported as “Non-toxic”.

System: Mus musculus
Test: Systemic toxicity in Swiss Webster mouse assessed as mortality at 10 mg/kg, ip administered every day for 28 days
Format: organism-based
Design: dose 10 mg/kg, route intraperitoneal
Details: in vivo, 672 h
Summary of the method: as §3
With `O=C1c2cccc3cccc(c23)C(=O)N1CCCCN=C=S` the Activity was “Non-toxic”.

System: UACC-903
Test: Antitumor activity against human UACC-903 cells xenografted in athymic Harlan Sprague-Dawley nude mouse assessed as reduction in tumor growth at 8.5 to 10 mg/kg, ip administered thrice per week for 24 days measured after 21 days
Format: functional
Details: dose mg/kg 8.5-10; route intraperitoneal
Summary of the method: (§4)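 Female athymic nude mice, 4–6 weeks old, received 5×10^6 UACC 903 cells s.c. in DMEM/10% FBS above both rib cages. After six days they were randomized at 5 mice/group, 2 tumors/mouse. Dosing was i.p. Mon/Wed/Fri, with one arm dosed daily; controls got DMSO vehicle. Tumor dimensions (calipers, mm³) and body weight were recorded three times weekly.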
For `O=C1c2cccc3cccc(c23)C(=O)N1CCCCN=C=S`, the “growth inhibition (GI)” value was 30%.

System: Mus musculus
Test: Systemic toxicity in athymic Harlan Sprague-Dawley nude mouse xenografted with human UACC-903 cells assessed as reduction in body weight at 8.5 to 10 mg/kg, ip administered thrice a week for 24 days
Format: organism-based
Design: dose 8.5-10 mg/kg, route intraperitoneal
Details: in vivo, 576 h
Summary of the method: as §4
In the case of `O=C1c2cccc3cccc(c23)C(=O)N1CCCCN=C=S`, the Activity is reported as “Non-toxic”.

System: SK-MEL-37 (Homo sapiens)
Test: Cytotoxicity against human SK-MEL-37 cells assessed as decrease in cell viability after 24 hrs by MTS assay
Details: not given
In the case of `O=C1c2cccc3cccc(c23)C(=O)N1CCCCN=C=S`, the Activity is reported as “Dose-dependent effect”.

System: SK-MEL-37 (Homo sapiens)
Test: Cytotoxicity against human SK-MEL-37 cells assessed as decrease in cell viability after 72 hrs by MTS assay
Details: not given
For `O=C1c2cccc3cccc(c23)C(=O)N1CCCCN=C=S`, the Activity was “Dose-dependent effect”.
